Assay [1] deals with T1, 17-beta-hydroxysteroid dehydrogenase type 2 (Homo sapiens) (UniProt P37059).
T1 sequence (whole entry): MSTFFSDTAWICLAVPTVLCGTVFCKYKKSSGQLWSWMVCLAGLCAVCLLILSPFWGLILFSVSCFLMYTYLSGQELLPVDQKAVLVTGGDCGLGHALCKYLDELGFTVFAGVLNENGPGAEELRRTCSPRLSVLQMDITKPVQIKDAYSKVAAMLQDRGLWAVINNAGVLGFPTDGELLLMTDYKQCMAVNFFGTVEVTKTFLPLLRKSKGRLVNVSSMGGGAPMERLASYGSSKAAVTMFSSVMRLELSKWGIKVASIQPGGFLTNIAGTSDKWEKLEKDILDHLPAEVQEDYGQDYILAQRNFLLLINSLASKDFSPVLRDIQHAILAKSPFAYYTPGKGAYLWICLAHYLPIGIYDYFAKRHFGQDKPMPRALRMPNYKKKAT
Nature of the assay: Inhibition of human placental 17beta-HSD2 microsomal fraction using tritiated estradiol as substrate assessed as formation of estrone at 1 uM by HPLC analysis relative to control. Put shortly:
(§1)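 Placental microsomes were incubated with tritiated E2 (500 nM final) plus NAD⁺ cofactor and test compound. Labeled E2 and E1 were separated by HPLC and quantified. Mean of three determinations, standard deviation below 20%.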

Assay [2] has as its target T2, 17-beta-hydroxysteroid dehydrogenase type 1 (Homo sapiens) (UniProt P14061).
T2 sequence (whole entry): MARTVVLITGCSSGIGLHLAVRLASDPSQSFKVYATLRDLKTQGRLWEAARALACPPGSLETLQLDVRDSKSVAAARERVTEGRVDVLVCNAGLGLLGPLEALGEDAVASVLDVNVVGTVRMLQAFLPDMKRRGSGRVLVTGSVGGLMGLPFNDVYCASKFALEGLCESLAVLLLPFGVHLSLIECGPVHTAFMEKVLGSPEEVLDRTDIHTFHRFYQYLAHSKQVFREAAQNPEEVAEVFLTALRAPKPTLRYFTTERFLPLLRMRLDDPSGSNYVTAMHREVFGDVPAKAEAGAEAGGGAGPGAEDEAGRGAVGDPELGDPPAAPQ
Nature of the assay: Inhibition of human placental 17beta-HSD1 cytosolic fraction using tritiated estrone as substrate assessed as formation of estradiol at 1 uM by HPLC analysis relative to control. Put shortly:
(§2)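 Cytosolic fraction from placenta served as the enzyme source, incubated with tritiated E1 (500 nM final), NADH cofactor and test compound. E1 and E2 were separated by HPLC and the labeled species quantified. Mean of three determinations.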

The target of assay [3] is T3, Estradiol 17-beta-dehydrogenase 2 (Mus musculus) (UniProt P51658).
T3 sequence (whole entry): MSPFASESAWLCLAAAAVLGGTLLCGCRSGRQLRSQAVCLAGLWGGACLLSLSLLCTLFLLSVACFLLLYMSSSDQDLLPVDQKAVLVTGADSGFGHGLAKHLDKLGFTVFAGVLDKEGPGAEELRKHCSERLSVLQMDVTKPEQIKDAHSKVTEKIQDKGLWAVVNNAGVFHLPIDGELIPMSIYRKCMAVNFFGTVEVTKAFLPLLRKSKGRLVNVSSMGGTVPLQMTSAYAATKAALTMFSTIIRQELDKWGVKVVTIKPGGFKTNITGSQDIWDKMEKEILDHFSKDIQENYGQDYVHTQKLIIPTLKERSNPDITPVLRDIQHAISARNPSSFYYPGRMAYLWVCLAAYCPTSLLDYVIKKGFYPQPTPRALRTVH
Nature of the assay: Inhibition of mouse liver 17beta-HSD2 microsomal fraction using tritiated estradiol as substrate assessed as formation of estrone at 1 uM by HPLC analysis relative to control. Put shortly: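 Mouse liver microsomes were used, following the same procedure as the human type 2 assay: tritiated E2 at 500 nM with NAD⁺, and E1 formation quantified after HPLC separation.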

The next assay is filed under the species Homo sapiens. In words: Selectivity factor, ratio of IC50 for human placental 17beta-HSD1 cytosolic fraction to IC50 for placental 17beta-HSD2 microsomal fraction. Put shortly:
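Selectivity factor calculated as IC50(h17β-HSD1)/IC50(h17β-HSD2), both IC50 values taken from the placental cytosolic and microsomal radiolabel HPLC assays.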

In assay [4] the target is T4, 17-beta-hydroxysteroid dehydrogenase type 2 (Homo sapiens, UniProt P37059).
T4 sequence (P37059 whole entry): T1 sequence (whole entry)
Nature of the assay: Inhibition of human placental 17beta-HSD2 microsomal fraction using tritiated estradiol as substrate assessed as formation of estrone by HPLC analysis. Put shortly: as §1

The target of assay [5] is T5, 17-beta-hydroxysteroid dehydrogenase type 1 (Homo sapiens, UniProt P14061).
T5 sequence (P14061 whole entry): T2 sequence (whole entry)
In words: Inhibition of human placental 17beta-HSD1 cytosolic fraction using tritiated estrone as substrate assessed as formation of estradiol by HPLC analysis. Put shortly:
as §2

Assay [6] addresses T6, Estrogen receptor (Homo sapiens) (UniProt P03372).
T6 sequence (whole entry): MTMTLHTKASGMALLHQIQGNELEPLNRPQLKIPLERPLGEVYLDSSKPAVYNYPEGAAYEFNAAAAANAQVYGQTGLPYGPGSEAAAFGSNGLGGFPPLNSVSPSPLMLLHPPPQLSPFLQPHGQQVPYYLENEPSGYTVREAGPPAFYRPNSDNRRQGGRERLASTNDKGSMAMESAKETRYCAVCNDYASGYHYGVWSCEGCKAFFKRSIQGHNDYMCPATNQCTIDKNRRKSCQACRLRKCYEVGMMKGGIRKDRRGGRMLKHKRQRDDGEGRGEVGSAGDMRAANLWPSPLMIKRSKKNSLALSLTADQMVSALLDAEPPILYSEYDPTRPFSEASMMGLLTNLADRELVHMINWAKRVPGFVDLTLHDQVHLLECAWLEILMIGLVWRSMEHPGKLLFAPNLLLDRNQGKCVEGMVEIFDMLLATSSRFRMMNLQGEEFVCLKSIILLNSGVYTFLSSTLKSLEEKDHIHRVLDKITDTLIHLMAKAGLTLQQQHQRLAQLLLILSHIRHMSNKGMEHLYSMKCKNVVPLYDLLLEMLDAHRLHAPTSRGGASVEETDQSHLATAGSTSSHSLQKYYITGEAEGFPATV
Nature of the assay: Displacement of [3H]-estradiol from recombinant human estrogen receptor-alpha by liquid scintillation counting analysis relative to estradiol. In outline:
(§3)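 Competitive binding with [³H]-E2; compounds in DMSO at 5% final. Non-specific binding was set with unlabeled E2 at 100-fold the tracer: 300 nM for ERα, 1000 nM for ERβ. Bound complexes were captured on hydroxyapatite and counted by liquid scintillation. Concentrations displacing 50% were read from sigmoidal curves, with E2 run in each experiment. RBA[%] = IC50(E2)/IC50(compound) × 100.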
(In general: In a radioligand displacement assay an active substance lowers the binding of a labelled ligand.)

The target of assay [7] is Estrogen receptor beta (Homo sapiens) (UniProt Q92731). In words: Displacement of [3H]-estradiol from recombinant human estrogen receptor-beta by liquid scintillation counting analysis relative to estradiol. Put shortly:
as §3

Activity calls are given as the source filed them. No cut-off for these calls is given here.

The inhibition is the percentage by which the read-out fell short of the control. One may read the IC50 as the midpoint of a concentration-inhibition curve.

Chain of Estrogen receptor beta (Homo sapiens) (Q92731 whole entry): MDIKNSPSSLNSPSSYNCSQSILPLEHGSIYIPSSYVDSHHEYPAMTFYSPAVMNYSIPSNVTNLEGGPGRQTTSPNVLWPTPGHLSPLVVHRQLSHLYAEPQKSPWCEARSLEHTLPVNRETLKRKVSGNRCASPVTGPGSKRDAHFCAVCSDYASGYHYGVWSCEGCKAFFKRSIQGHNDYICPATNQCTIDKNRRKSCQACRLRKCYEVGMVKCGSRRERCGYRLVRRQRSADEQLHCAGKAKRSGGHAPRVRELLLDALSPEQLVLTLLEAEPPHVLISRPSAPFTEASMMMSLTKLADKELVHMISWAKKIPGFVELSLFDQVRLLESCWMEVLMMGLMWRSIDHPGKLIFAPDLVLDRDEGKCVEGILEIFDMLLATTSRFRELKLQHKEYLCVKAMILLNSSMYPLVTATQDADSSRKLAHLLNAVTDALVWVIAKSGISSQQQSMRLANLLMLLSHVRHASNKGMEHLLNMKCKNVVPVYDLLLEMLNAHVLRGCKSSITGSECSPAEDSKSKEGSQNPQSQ

For the compound `COc1cccc(CC(=O)c2ccc(-c3cccc(OC)c3)s2)c1`, the inhibition came to 17% in assay [1] and 12% in assay [3]. Besides, the inhibition entry in assay [2] is “inactive”.

In the case of `CN(Cc1cccc(O)c1)C(=O)c1ccc(-c2cccc(O)c2)s1`, the Ratio IC50 in the assay listed under Homo sapiens worked out at 14. The inhibition in assay [3] was found to be 16%.

In the case of `CC(C)(C(=O)c1ccc(-c2cccc(O)c2)s1)c1cccc(O)c1`, the inhibition in assay [1] is 73%; in assay [2], 54%; in assay [3], 42%. Also, the half-inhibitory concentration (IC50) in assay [4] amounted to 357 nM; in assay [5], 336 nM. In the assay filed under Homo sapiens, the Ratio IC50 was 1.

As to `COc1cccc(-c2csc(C(=O)N(C)c3cccc(OC)c3)c2)c1`, the RBA in assay [6] and in assay [7] was less than 0.1% each time.

For the compound `COc1cccc(-c2ccc(C(=O)N(C)Cc3cccc(O)c3)s2)c1F`, the inhibition result in assay [2] is “inactive”. Also, in the assay filed under Homo sapiens, the Ratio IC50 came out at 73.

For `Oc1cccc(-c2cc(-c3cccc(O)c3)c(-c3cccc(O)c3)s2)c1`, in the assay filed under Homo sapiens, the Ratio IC50 was found to be 2. For the same compound, the RBA in assay [6] and in assay [7] was less than 0.1% in each case. Further, the inhibition entry in assay [3] was “inactive”.

In the case of `CN(C(=O)c1cc(-c2cccc(O)c2)sc1-c1cccc(O)c1)c1cccc(O)c1`, the inhibition in assay [1] was found to be 74%; in assay [2], 29%; in assay [3] it was 42%. Also, the figures for the IC50 in assay [4] and in assay [5] were 362 nM and 2490 nM, respectively. The Ratio IC50 in the assay listed under Homo sapiens is 7.

Take `COc1cccc(CN(C)C(=O)c2ccc(-c3cccc(OC)c3)s2)c1`: the inhibition result in assay [2] is “inactive”. In addition, the IC50 in assay [5] is greater than 10000 nM. Also, the Ratio IC50 in the assay listed under Homo sapiens was greater than 250. Besides, the inhibition in assay [3] stood at 26%.

As to `Cc1cc(-c2cccc(O)c2)sc1-c1cccc(O)c1`, in the assay filed under Homo sapiens, the Ratio IC50 was found to be 2. Further, the inhibition entry in assay [3] was “inactive”.

Regarding `O=C(Cc1cccc(O)c1)c1ccc(-c2cccc(O)c2)s1`, the inhibition in assay [1] came out at 37%; in assay [2], 43%. Further, the inhibition result in assay [3] is “inactive”.

The values above are taken from ChEMBL document CHEMBL3286341, “Novel, potent and selective 17β-hydroxysteroid dehydrogenase type 2 inhibitors as potential therapeutics for osteoporosis with dual human and mouse activities” (Eur J Med Chem, 2014).
